Assay results gathered from unrelated publications.
Protocols differ between the studies behind these lines.
MET M1250T: Hepatocyte growth factor receptor (MET, Homo sapiens, UniProt P08581, M1250T)
MET Y1235D: Hepatocyte growth factor receptor (MET, Homo sapiens, UniProt P08581, Y1235D)

F[C@@H]1CCN(c2nccc(-c3cnn4ncccc34)n2)C1  remaining binding (MET M1250T; binding; 1 µM): 100%
CNC(=O)c1cc2c(Oc3ccc(NC(=O)C4(C(=O)Nc5ccc(F)cc5)CC4)cc3)ccnc2cc1OC  inhibition (Hepatocyte growth factor receptor (MET, Homo sapiens, UniProt P08581, D1228H); enzyme activity, inhibitor, radiometric; 1 µM): 103%
Cc1cnc(NC2CCOCC2)nc1-n1cnc(C(=O)NC(CN)c2cc(F)cc(Cl)c2)c1 (stereo not shown)  remaining activity (Hepatocyte growth factor receptor (MET, Homo sapiens, UniProt P08581, D1228N); enzyme activity, inhibitor, radiometric; 1 µM): 97%
Cc1cc(NC(=O)c2cccc3cc(-c4cccc5[nH]nc(N)c45)ccc23)ccc1F  activity vs control (Hepatocyte growth factor receptor (MET, Homo sapiens, UniProt P08581, Y1230C); enzyme activity, inhibitor; 0.1 µM): 92%
Nc1cnc(N2CCc3cc(S(=O)(=O)Nc4c(F)cc(Cl)cc4F)cc(N4CCCC4=O)c32)nc1  remaining binding (MET Y1235D; cell-free assay, competition with immobilised ligand; 1 µM): 69%
Nc1ncnc2occ(-c3ccc(NC(=O)Nc4cc(C(F)(F)F)ccc4F)cc3)c12  remaining signal (Hepatocyte growth factor receptor (MET, Homo sapiens, UniProt P08581); cell-free assay; 20 µM): 8.8%
O=C(NCCCC1CCCCC1)c1ccc(CNC(=O)c2cnn(-c3ccccc3)c2C(F)(F)F)cc1  remaining binding (MET M1250T; cell-free assay, competition with immobilised ligand; 0.1 µM): 76%
Cc1ccc(NC(=O)c2ccc(C)c(C(F)(F)F)c2)cc1C#Cc1nn(C2CCC(O)CC2)c2ncnc(N)c12 (stereo not shown)  remaining signal (MET M1250T; cell-free assay; 10 µM): 136%
CN([C@@H]1CCc2c(CC(=O)O)c3cc(S(C)(=O)=O)ccc3n2C1)S(=O)(=O)c1ccc(F)cc1  remaining binding (MET Y1235D; cell-free assay, competition with immobilised ligand; 1 µM): 100%
CN(CCCC(F)(F)F)c1nccc(-c2cnn3ncccc23)n1  remaining binding (MET Y1235D; binding; 1 µM): 100%
